“And” between values parts separate entries of the source, which are not always exact repeats. Identical values can stand only once. Like-named read-outs stand apart in the source and are kept apart here. Values belong to the compound of their own block, whether it stands above or below them.
Columns and labels:
[1] = biological target: hybrid OLFα+RETβ channels (UniProt Q00195+Q28181); type: biochemical; conditions: for block of channels by L-cis diltiazem: 10 μM L-cis diltiazem
In short: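 Xenopus oocytes were co-injected with olfactory α and rod β subunit mRNAs. Inside-out patches were recorded at 21–24°C in standard patch solution (115 mM NaCl, 5 EGTA, 1 EDTA, 5 HEPES, pH 7.5), held at −75 mV. Rod β incorporation was checked by applying 10 μM l-cis diltiazem. Currents were normalised to Imax at 2 mM cGMP.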

[2] = system: heteromeric RETα+β channels; type: biochemical, bovine; conditions: 10 μM L-cis diltiazem, saturating (2 mM) cGMP
native rod CNG channels = test: Inside-out patch recording of native rod CNG channels from rod outer segments; type: biochemical, tiger salamanders (Ambystoma tigrinum); conditions: for effect on the kinetics, cGMP sensitivity, or maximal current: in the absence of genistein
In short: (§1)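 Dark-adapted (1 h) tiger salamanders were anaesthetised in ice-cold […] (1 g/liter, 20 min). Retinas were triturated under dim red light, and inside-out patches were excised from rod or cone outer segments. Pipettes were 3–5 MΩ (115 mM NaCl, 5 EGTA, 1 EDTA, 5 HEPES, pH 7.5). Held at −75 mV; currents normalised to 2 mM cGMP Imax. Closed channels were pre-exposed 1 min to test compound, then given 2 mM cGMP. Ki from modified Hill fit.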

native cone CNG channels = test: Inside-out patch recording of native cone CNG channels from cone outer segments; type: biochemical, tiger salamanders (Ambystoma tigrinum)
In short: as §1

[3] = biological target: T1, homomeric OLFα channels (rat olfactory CNG channels) (Rattus norvegicus, UniProt Q00195); type: biochemical; conditions: concentrations up to 500 μM
T1 sequence (Q00195 1-664): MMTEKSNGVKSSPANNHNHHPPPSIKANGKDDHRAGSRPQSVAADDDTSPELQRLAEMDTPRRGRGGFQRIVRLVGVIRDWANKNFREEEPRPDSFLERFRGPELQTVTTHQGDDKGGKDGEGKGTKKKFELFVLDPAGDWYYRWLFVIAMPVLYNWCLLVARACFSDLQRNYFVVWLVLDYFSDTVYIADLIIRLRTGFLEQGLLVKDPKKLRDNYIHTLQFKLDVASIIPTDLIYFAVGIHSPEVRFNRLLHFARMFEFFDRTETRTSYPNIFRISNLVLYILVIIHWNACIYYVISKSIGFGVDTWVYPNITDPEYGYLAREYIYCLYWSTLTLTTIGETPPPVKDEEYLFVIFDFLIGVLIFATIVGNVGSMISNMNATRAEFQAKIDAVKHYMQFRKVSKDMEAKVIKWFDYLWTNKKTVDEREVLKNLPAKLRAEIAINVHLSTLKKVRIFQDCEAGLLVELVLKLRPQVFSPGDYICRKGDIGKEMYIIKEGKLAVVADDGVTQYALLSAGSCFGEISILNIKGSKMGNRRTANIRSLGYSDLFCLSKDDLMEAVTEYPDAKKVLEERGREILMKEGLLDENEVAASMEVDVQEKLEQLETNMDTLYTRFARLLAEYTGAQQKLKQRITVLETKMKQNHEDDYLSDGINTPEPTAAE

[4] = system: native olfactory CNG channels; type: biochemical, tiger salamanders
In short: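 Olfactory epithelium from land-phase tiger salamanders was digested with papain for 18–22 min at 21°C, washed 10 min in ice-cold solution and triturated to single neurons. Excised patches used 10–20 MΩ pipettes. Held at −75 mV; currents normalised to 2 mM cGMP Imax; mean ± SEM.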

[5] = biological target: T2, homomeric RETα channels (α subunits of the bovine rod photoreceptor CNG channel) (Bos taurus, UniProt Q00194); type: biochemical
T2 sequence (Q00194 1-690): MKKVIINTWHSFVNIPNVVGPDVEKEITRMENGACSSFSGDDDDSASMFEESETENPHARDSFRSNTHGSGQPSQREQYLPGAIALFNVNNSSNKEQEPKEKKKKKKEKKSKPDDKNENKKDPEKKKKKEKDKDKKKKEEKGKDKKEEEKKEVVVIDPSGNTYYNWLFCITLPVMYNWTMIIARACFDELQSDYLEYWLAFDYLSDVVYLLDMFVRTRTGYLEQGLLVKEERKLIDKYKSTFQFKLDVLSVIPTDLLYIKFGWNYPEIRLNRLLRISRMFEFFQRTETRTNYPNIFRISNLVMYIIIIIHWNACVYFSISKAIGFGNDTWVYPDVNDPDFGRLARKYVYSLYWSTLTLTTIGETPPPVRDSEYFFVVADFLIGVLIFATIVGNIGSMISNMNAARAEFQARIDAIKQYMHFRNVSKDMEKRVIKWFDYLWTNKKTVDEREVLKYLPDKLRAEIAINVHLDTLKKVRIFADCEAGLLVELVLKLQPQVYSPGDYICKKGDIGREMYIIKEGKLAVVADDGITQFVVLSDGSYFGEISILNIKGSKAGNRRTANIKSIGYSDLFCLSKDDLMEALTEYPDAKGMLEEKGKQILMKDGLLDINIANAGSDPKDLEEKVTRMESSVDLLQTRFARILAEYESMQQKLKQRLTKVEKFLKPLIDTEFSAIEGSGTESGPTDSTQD
In short: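 Bovine rod CNG α-subunit cRNA was injected into Xenopus oocytes (50 nl at 1 ng/nl). After 2–7 d, vitelline membrane was removed. Inside-out patches were recorded at 21–24°C with 2–3 MΩ pipettes in standard patch solution (115 mM NaCl, 5 EGTA, 1 EDTA, 5 HEPES, pH 7.5), held at −75 mV. Perfusion switched in 50 ms. Test compound (DMSO stock) was applied before or after 2 mM cGMP. Ki and Hill coefficient from modified Hill fit.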

[6] = biological target: T3, heteromeric OLFα+β channels (Rattus norvegicus, UniProt Q00195+Q64359); type: biochemical; conditions: closed and fully activated channels
T3 sequence (Q00195 1-664): T1 sequence (Q00195 1-664)
T3 sequence (Q64359 1-575): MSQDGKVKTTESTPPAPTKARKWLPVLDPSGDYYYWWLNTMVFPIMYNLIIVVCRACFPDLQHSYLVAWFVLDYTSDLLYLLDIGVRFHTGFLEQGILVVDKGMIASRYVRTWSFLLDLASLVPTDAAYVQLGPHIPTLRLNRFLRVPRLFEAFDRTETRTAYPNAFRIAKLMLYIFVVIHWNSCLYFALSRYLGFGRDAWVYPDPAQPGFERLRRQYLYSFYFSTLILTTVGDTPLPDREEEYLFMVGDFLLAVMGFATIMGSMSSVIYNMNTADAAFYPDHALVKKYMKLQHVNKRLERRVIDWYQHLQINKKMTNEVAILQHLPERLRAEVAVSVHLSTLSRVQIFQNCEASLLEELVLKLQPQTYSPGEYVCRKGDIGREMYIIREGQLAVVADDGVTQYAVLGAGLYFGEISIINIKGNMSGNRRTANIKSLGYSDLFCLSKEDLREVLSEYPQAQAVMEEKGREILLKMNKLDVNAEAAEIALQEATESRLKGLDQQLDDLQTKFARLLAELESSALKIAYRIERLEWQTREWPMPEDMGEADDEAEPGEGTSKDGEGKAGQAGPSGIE

[7] = biological target: heteromeric RETα+β channels (Bos taurus, UniProt Q00194); type: biochemical, bovine
Chain of heteromeric RETα+β channels (Bos taurus, UniProt Q00194) (Q28181 whole entry partner, one chain of several): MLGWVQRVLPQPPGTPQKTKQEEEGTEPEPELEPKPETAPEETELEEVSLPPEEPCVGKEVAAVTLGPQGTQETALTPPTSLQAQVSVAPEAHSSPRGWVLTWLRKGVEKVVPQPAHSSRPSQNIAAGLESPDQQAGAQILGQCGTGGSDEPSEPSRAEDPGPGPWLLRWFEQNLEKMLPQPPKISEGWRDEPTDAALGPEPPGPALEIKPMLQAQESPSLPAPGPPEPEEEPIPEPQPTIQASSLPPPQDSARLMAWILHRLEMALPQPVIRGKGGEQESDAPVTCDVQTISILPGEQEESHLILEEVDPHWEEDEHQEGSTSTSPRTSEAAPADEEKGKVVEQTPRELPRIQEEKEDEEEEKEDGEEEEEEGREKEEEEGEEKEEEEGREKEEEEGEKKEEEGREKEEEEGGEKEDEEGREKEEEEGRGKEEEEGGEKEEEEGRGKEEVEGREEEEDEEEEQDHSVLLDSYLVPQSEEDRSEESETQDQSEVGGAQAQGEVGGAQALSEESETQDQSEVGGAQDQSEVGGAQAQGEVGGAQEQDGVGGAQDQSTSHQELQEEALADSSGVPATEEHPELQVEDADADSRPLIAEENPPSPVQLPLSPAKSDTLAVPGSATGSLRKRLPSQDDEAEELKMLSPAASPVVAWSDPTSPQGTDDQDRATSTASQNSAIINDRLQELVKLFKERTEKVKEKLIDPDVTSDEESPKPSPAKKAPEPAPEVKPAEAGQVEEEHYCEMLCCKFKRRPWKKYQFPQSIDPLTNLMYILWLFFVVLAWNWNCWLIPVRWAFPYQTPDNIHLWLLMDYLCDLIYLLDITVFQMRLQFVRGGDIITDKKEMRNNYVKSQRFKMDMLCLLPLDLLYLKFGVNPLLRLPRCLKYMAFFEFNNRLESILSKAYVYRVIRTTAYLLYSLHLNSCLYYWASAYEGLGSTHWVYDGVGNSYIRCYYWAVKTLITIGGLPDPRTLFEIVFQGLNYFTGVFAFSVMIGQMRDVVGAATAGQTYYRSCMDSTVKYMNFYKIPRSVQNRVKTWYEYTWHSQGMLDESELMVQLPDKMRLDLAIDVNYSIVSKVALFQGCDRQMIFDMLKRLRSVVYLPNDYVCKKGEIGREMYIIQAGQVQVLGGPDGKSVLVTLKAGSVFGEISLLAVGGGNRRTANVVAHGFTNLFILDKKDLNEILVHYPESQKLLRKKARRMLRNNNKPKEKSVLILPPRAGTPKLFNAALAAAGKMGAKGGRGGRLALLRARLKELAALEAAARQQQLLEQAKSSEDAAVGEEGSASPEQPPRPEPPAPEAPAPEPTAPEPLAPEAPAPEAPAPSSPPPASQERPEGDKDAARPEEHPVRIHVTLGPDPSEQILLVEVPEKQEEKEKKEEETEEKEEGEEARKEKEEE

[8] = closed channels, saturating genistein (500 μM)
[9] = fully activated, saturating cGMP (2 mM)

Chain of hybrid OLFα+RETβ channels (Q28181 whole entry, one chain of several): as the sequence (Q28181 whole entry partner, one chain of several) above

block of channels by L-cis diltiazem ([1]; OLFα to RETβ mRNA ratio 1:1.5): 36.8 ± 2.9%
block of channels by L-cis diltiazem ([1]; OLFα to RETβ mRNA ratio 1:3): 32.8 ± 1.4%
Compound: COc1ccc([C@H]2Sc3ccccc3N(CCN(C)C)C(=O)[C@H]2OC(C)=O)cc1 (relative stereo) [L-cis diltiazem]
inhibition of channels by L-cis diltiazem ([2]; RETα to RETβ mRNA ratio 1:5): 50%
inhibition of channels by L-cis diltiazem ([2]; RETα to RETβ mRNA ratio 1:8): 78%
inhibition of channels by L-cis diltiazem ([2]; RETα to RETβ mRNA ratio 1:10): 80%

Compound: Nc1ncnc2c1ncn2[C@@H]1O[C@H](COP(=O)(O)OP(=O)(O)NP(=O)(O)O)[C@@H](O)[C@H]1O [AMP-PNP, adenylylimidodiphosphate]
effect on the kinetics, cGMP sensitivity, or maximal current (native rod CNG channels): no effect

Compound: O=CN/C=C/c1cc(O)ccc1O [erbstatin]
effect on the kinetics, cGMP sensitivity, or maximal current (native rod CNG channels): no effect

genistein inhibition of closed channels ([3]; closed channels): fails to inhibit
genistein inhibition of fully activated channels ([3]; fully activated channels): fails to inhibit
maximal inhibition of closed channels by saturating genistein [4, 8]: 28 ± 4%
inhibition of fully activated channels by genistein [4, 9]: 11 ± 4%
Hill coefficient of genistein inhibition ([5]; closed channels): ~2
inhibition of fully activated channels by genistein [5, 9]: 67 ± 4%
Hill coefficient of genistein inhibition ([5]; open, fully activated channels): ~1
time constant of genistein inhibition ([5]; open, fully activated channels): 9 s
Ki ([5]; read-out: apparent K i for genistein, closed channels): 4 µM
effect of genistein on hybrid channels ([1]; closed and fully activated states): no effect
Hill coefficient of genistein inhibition ([7]; closed channels): ~2 and ~1
Hill coefficient of genistein inhibition ([7]; open, fully activated channels): ~1
time constant of genistein inhibition ([7]; open, fully activated channels): ~1 s
Compound: O=c1c(-c2ccc(O)cc2)coc2cc(O)cc(O)c12 [genistein]
maximal inhibition of closed channels by saturating genistein (native cone CNG channels; [8]): 50 ± 3%
inhibition of fully activated channels by genistein (native cone CNG channels; [9]): 37 ± 3%
τ of slowly activating CNG current component after genistein pretreatment (native rod CNG channels; closed channels pre-exposed to 100 μM genistein for 1 min, then 2 mM cGMP): 8.5 s
maximal inhibition of closed channels by saturating genistein (native rod CNG channels; [8]): 61 ± 8%
inhibition of fully activated channels by genistein (native rod CNG channels; [9]): 31 ± 4%
time constant of genistein inhibition (native rod CNG channels; open, fully activated channels): 1.2 s
genistein inhibition compared with native olfactory channels [6]: inhibited to an even greater extent than were native olfactory channels
